# From ChEMBL document CHEMBL1121504, “Aporphines. 31. Synthesis and antitumor activity of aporphine nitrogen mustards” (1980)
# Tests used:
# [1] = Antitumor activity against intracerebrally implanted ependymoblastoma (EM) tumor system at dose 0.5 mg/kg; type: functional
# Method in brief: (§1)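 Tumor implanted […] and treated at the listed mg/kg doses under standard NCI protocols. Activity is read out as T/C, the treated-to-control ratio.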
# [2] = Antitumor activity against intracerebrally implanted ependymoblastoma (EM) tumor system at dose 1 mg/kg; type: functional; method in brief: as §1
# [3] = system: B16; test: Antitumor activity against intraperitoneally implanted B16 melanoma tumor system at dose 32 mg/kg; type: functional, Mus musculus; details: route intraperitoneal
# Method in brief: (§2)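 Murine-screen tumor implanted intraperitoneally and treated at the listed mg/kg doses under standard NCI protocols. Activity is read out as T/C, the treated-to-control ratio.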
# [4] = Antitumor activity against intraperitoneally implanted colon 26 (C26) […] system at dose 32 mg/kg; type: functional, Mus musculus; details: route intraperitoneal; method in brief: as §2
# [5] = system: B16; test: Antitumor activity against intraperitoneally implanted B16 melanoma tumor system at dose 2 mg/kg; type: functional, Mus musculus; details: route intraperitoneal; method in brief: as §2
# [6] = system: B16; test: Antitumor activity against intraperitoneally implanted B16 melanoma tumor system at dose 16 mg/kg; type: functional, Mus musculus; details: route intraperitoneal; method in brief: as §2
# [7] = Antitumor activity against intraperitoneally implanted colon 26 (C26) […] system at dose 8 mg/kg; type: functional, Mus musculus; details: route intraperitoneal; method in brief: as §2
# [8] = system: B16; test: Antitumor activity against intraperitoneally implanted B16 melanoma tumor system at dose 4 mg/kg; type: functional, Mus musculus; details: route intraperitoneal; method in brief: as §2
# [9] = system: B16; test: Antitumor activity against intraperitoneally implanted B16 melanoma tumor system at dose 8 mg/kg; type: functional, Mus musculus; details: route intraperitoneal; method in brief: as §2
# [10] = system: P388; test: Antitumor activity against intraperitoneally implanted P388 lymphocytic leukemia (P388) system at dose 8 mg/kg; type: functional, Mus musculus; details: route intraperitoneal; method in brief: as §2
# [11] = Antitumor activity against intracerebrally implanted ependymoblastoma (EM) tumor system at dose 4 mg/kg; type: functional; method in brief: as §1
# [12] = system: P388; test: Antitumor activity against intracerebrally implanted lymphocytic leukemia (P388) system at dose 16 mg/kg; type: functional, Mus musculus
# [13] = system: P388; test: Antitumor activity against intraperitoneally implanted P388 lymphocytic leukemia (P388) system at dose 4 mg/kg; type: functional, Mus musculus; details: route intraperitoneal; method in brief: as §2
# [14] = Antitumor activity against intraperitoneally implanted colon 26 (C26) […] system at dose 4 mg/kg; type: functional, Mus musculus; details: route intraperitoneal; method in brief: as §2
# [15] = Antitumor activity against intracerebrally implanted ependymoblastoma (EM) tumor system at dose 2 mg/kg; type: functional; method in brief: as §1
# [16] = system: P388; test: Antitumor activity against intraperitoneally implanted P388 lymphocytic leukemia (P388) system at dose 16 mg/kg; type: functional, Mus musculus; details: route intraperitoneal; method in brief: as §2
# [17] = system: P388; test: Antitumor activity against intracerebrally implanted lymphocytic leukemia (P388) system at dose 8 mg/kg; type: functional, Mus musculus
# [18] = Antitumor activity against intraperitoneally implanted colon 26 (C26) […] system at dose 16 mg/kg; type: functional, Mus musculus; details: route intraperitoneal; method in brief: as §2
# [19] = Antitumor activity against intracerebrally implanted ependymoblastoma (EM) tumor system at dose 0.25 mg/kg; type: functional; method in brief: as §1
# [20] = system: P388; test: Antitumor activity against intraperitoneally implanted P388 lymphocytic leukemia (P388) system at dose 9.38 mg/kg; type: functional, Mus musculus; details: route intraperitoneal
# Method in brief: (§3)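 P388 lymphocytic leukemia inoculated intraperitoneally and run under standard NCI screening protocols. Each compound was tested at several graded doses in mg/kg. Activity was read out as T/C for each dose, with confirmatory activity judged by the NCI criteria.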
# [21] = system: P388; test: Antitumor activity against intraperitoneally implanted P388 lymphocytic leukemia (P388) system at dose 37.5 mg/kg; type: functional, Mus musculus; details: route intraperitoneal; method in brief: as §3
# [22] = system: P388; test: Antitumor activity against intraperitoneally implanted P388 lymphocytic leukemia (P388) system at dose 105 mg/kg; type: functional, Mus musculus; details: route intraperitoneal; method in brief: as §3
# [23] = system: P388; test: Antitumor activity against intraperitoneally implanted P388 lymphocytic leukemia (P388) system at dose 18.75 mg/kg; type: functional, Mus musculus; details: route intraperitoneal; method in brief: as §3
# [24] = system: P388; test: Antitumor activity against intraperitoneally implanted P388 lymphocytic leukemia (P388) system at dose 75 mg/kg; type: functional, Mus musculus; details: route intraperitoneal; method in brief: as §3
# [25] = system: P388; test: Antitumor activity against intraperitoneally implanted P388 lymphocytic leukemia (P388) system at dose 300 mg/kg; type: functional, Mus musculus; details: route intraperitoneal; method in brief: as §3
# [26] = Antitumor activity against intracerebrally implanted ependymoblastoma (EM) tumor system at dose 50 mg/kg; type: functional; method in brief: as §1
# [27] = system: B16; test: Antitumor activity against intracerebrally implanted B16 melanoma tumor system at dose 8 mg/kg; type: functional, Mus musculus; method in brief: as §1
# [28] = Antitumor activity against intracerebrally implanted ependymoblastoma (EM) tumor system at dose 25 mg/kg; type: functional; method in brief: as §1
# [29] = system: B16; test: Antitumor activity against B16 melanoma tumor system at dose 12.5 mg/kg; type: functional, Mus musculus
# Method in brief: (§4)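 B16 melanocarcinoma assay run at the listed mg/kg doses under standard NCI protocols. Activity is read out as T/C, the treated-to-control ratio.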
# [30] = Antitumor activity against intracerebrally implanted ependymoblastoma (EM) tumor system at dose 12.5 mg/kg; type: functional; method in brief: as §1
# [31] = system: P388; test: Antitumor activity against intraperitoneally implanted lymphocytic leukemia (P388) system at dose 50 mg/kg; type: functional, Mus musculus; details: route intraperitoneal; method in brief: as §2
# [32] = system: P388; test: Antitumor activity against intraperitoneally implanted lymphocytic leukemia (P388) system at dose 6.25 mg/kg; type: functional, Mus musculus; details: route intraperitoneal; method in brief: as §2
# [33] = system: P388; test: Antitumor activity against intraperitoneally implanted lymphocytic leukemia (P388) system at dose 25 mg/kg; type: functional, Mus musculus; details: route intraperitoneal; method in brief: as §2
# [34] = system: B16; test: Antitumor activity against B16 melanoma tumor system at dose 25 mg/kg; type: functional, Mus musculus; method in brief: as §4
# [35] = system: L1210; test: Antitumor activity against intraperitoneally implanted lymphoid leukemia (LE1210) tumor system at dose 100 mg/kg; type: functional, Mus musculus; details: route intraperitoneal; method in brief: as §2
# [36] = system: P388; test: Antitumor activity against intraperitoneally implanted lymphocytic leukemia (P388) system at dose 12.5 mg/kg; type: functional, Mus musculus; details: route intraperitoneal; method in brief: as §2
# [37] = system: L1210; test: Antitumor activity against intraperitoneally implanted lymphoid leukemia (LE1210) tumor system at dose 25 mg/kg; type: functional, Mus musculus; details: route intraperitoneal; method in brief: as §2
# [38] = system: L1210; test: Antitumor activity against intraperitoneally implanted lymphoid leukemia (LE1210) tumor system at dose 50 mg/kg; type: functional, Mus musculus; details: route intraperitoneal; method in brief: as §2
# [39] = system: B16; test: Antitumor activity against B16 melanoma tumor system at dose 50 mg/kg; type: functional, Mus musculus; method in brief: as §4
# [40] = system: B16; test: Antitumor activity against intracerebrally implanted B16 melanoma tumor system at dose 16 mg/kg; type: functional, Mus musculus; method in brief: as §1
# [41] = system: P388; test: Antitumor activity against intraperitoneally implanted P388 lymphocytic leukemia (P388) system at dose 25 mg/kg; type: functional, Mus musculus; details: route intraperitoneal; method in brief: as §2
# [42] = system: B16; test: Antitumor activity against B16 melanoma tumor system at dose 3.13 mg/kg; type: functional, Mus musculus; method in brief: as §4
# [43] = system: P388; test: Antitumor activity against intraperitoneally implanted P388 lymphocytic leukemia (P388) system at dose 3.13 mg/kg; type: functional, Mus musculus; details: route intraperitoneal; method in brief: as §2
# [44] = system: P388; test: Antitumor activity against intraperitoneally implanted P388 lymphocytic leukemia (P388) system at dose 12.5 mg/kg; type: functional, Mus musculus; details: route intraperitoneal; method in brief: as §2
# [45] = system: P388; test: Antitumor activity against intraperitoneally implanted P388 lymphocytic leukemia (P388) system at dose 6.25 mg/kg; type: functional, Mus musculus; details: route intraperitoneal; method in brief: as §2
# [46] = system: B16; test: Antitumor activity against B16 melanoma tumor system at dose 1.56 mg/kg; type: functional, Mus musculus; method in brief: as §4
# [47] = system: P388; test: Antitumor activity against intraperitoneally implanted P388 lymphocytic leukemia (P388) system at dose 50 mg/kg; type: functional, Mus musculus; details: route intraperitoneal; method in brief: as §2
# [48] = system: B16; test: Antitumor activity against B16 melanoma tumor system at dose 6.25 mg/kg; type: functional, Mus musculus; method in brief: as §4
structure (smiles),measurement,setting,value
COc1ccc2c(c1O)-c1cccc3c1C(C2)N(CCCl)CC3 (stereo unspecified),T/C,[1],100
same,T/C,[2],96
same,T/C,[3],103
same,T/C,[4],124
same,T/C,[5],100
same,T/C,[6],106
same,T/C,[7],119
same,T/C,[8],106
same,T/C,[9],102
same,T/C,[10],114
same,T/C,[11],104
same,T/C,[12],107
same,T/C,[13],151
same,T/C,[14],107
same,T/C,[15],99
same,T/C,[16],128
same,T/C,[17],96
same,T/C,[18],108
same,T/C,[19],105
COc1ccc2c(c1O)-c1cccc3c1C(C2)N(CCOC(=O)NCCCl)CC3 (stereo unspecified),T/C,[20],101
same,T/C,[21],97
same,T/C,[22],99
same,T/C,[23],99
same,T/C,[24],99
same,T/C,[25],105
COc1ccc2c(c1OC(C)=O)-c1cc(O)cc3c1C(C2)N(C(=O)CN(CCCl)CCCl)CC3 (stereo unspecified),T/C,[26],86
same,T/C,[27],111
same,T/C,[28],99
same,T/C,[29],134
same,T/C,[30],94
same,T/C,[31],130
same,T/C,[32],143
same,T/C,[33],168
same,T/C,[34],135
same,T/C,[35],88
same,T/C,[36],174
same,T/C,[37],136
same,T/C,[38],127
same,T/C,[39],170
same,T/C,[40],102
COc1ccc2c(c1OC(C)=O)-c1cc(OC(C)=O)cc3c1C(C2)N(C(=O)CN(CCCl)CCCl)CC3 (stereo unspecified),T/C,[29],150
same,T/C,[41],185
same,T/C,[42],120
same,T/C,[43],138
same,T/C,[44],170
same,T/C,[34],150
same,T/C,[45],150
same,T/C,[46],120
same,T/C,[47],95
same,T/C,[48],159
same,T/C,[39],170
